≈ marks a conversion by molar mass, not a printed value.
Tests used:
1A9 = assay: Cytotoxicity against human 1A9 cells; assay type: functional; settings: read-out: ED50 (the source's name)
Procedure, shortened: (§1)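 Growth inhibition in cultured human tumor cell lines. Compound stocks were made in DMSO and held at -70 °C, then diluted into culture medium to a final DMSO level of ≤1% (v/v).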

MCF7 = assay: Cytotoxicity against human MCF7 cells; assay type: functional; settings: read-out: ED50 (the source's name); procedure, shortened: as §1
PC-3 = assay: Cytotoxicity against human PC3 cells; assay type: functional; settings: read-out: ED50 (the source's name); procedure, shortened: as §1
SK-MEL-2 = assay: Cytotoxicity against human SK-MEL-2 cells; assay type: functional; settings: read-out: ED50 (the source's name); procedure, shortened: as §1
MDA-MB-231 = assay: Cytotoxicity against human MDA-MB-231 cells; assay type: functional; settings: read-out: ED50 (the source's name); procedure, shortened: as §1
KB = assay: Cytotoxicity against human KB cells; assay type: functional; settings: read-out: ED50 (the source's name); procedure, shortened: as §1
[1] = Cytotoxicity against human KBVIN cells; assay type: functional; settings: read-out: ED50 (the source's name); procedure, shortened: as §1
CAKI-1 = assay: Cytotoxicity against human Caki1 cells; assay type: functional; settings: read-out: ED50 (the source's name); procedure, shortened: as §1
[2] = Cytotoxicity against human U87MG cells; assay type: functional, U-87MG ATCC; settings: U-87 MG, read-out: ED50 (the source's name); procedure, shortened: as §1
HCT-8 = assay: Cytotoxicity against human HCT8 cells; assay type: functional; settings: read-out: ED50 (the source's name); procedure, shortened: as §1
A549 = assay: Cytotoxicity against human A549 cells; assay type: functional; settings: read-out: ED50 (the source's name); procedure, shortened: as §1

Row | SMILES | EC50 (1A9) | EC50 (MCF7) | EC50 (PC-3) | EC50 (SK-MEL-2) | EC50 (MDA-MB-231) | EC50 (KB) | EC50 [1] | EC50 (CAKI-1) | EC50 [2] | EC50 (HCT-8) | EC50 (A549)
1 | COc1cc2oc(-c3ccc(O)cc3O)c(CC=C(C)C)c(=O)c2c(O)c1/C=C/C(C)C [ARTOCARPIN] | 3.4 µg/mL (≈ 7.79 µM) | 3.3 µg/mL (≈ 7.56 µM) | 4.1 µg/mL (≈ 9.39 µM) | 5.4 µg/mL (≈ 12.4 µM) | 3.8 µg/mL (≈ 8.71 µM) | 3.2 µg/mL (≈ 7.33 µM) | 3.6 µg/mL (≈ 8.25 µM) | 4.9 µg/mL (≈ 11.2 µM) | 3.7 µg/mL (≈ 8.48 µM) | 3.8 µg/mL (≈ 8.71 µM) | 3.3 µg/mL (≈ 7.56 µM)
2 | CC1(C)C=Cc2c(cc(O)c3c(=O)cc(-c4ccc(O)c(O)c4)oc23)O1 [ARTOCHAMIN C] | 2 µg/mL (≈ 5.68 µM) | 2.2 µg/mL (≈ 6.24 µM) | 4.2 µg/mL (≈ 11.9 µM) | 2.3 µg/mL (≈ 6.53 µM) | 6.2 µg/mL (≈ 17.6 µM) | 3.4 µg/mL (≈ 9.65 µM) | 3.4 µg/mL (≈ 9.65 µM) | 5.3 µg/mL (≈ 15 µM) | 7.2 µg/mL (≈ 20.4 µM) | 2.3 µg/mL (≈ 6.53 µM) | 3 µg/mL (≈ 8.51 µM)
3 | CC(C)=CCc1c2c(c(O)c3c(=O)c4c(oc13)-c1c(O)cc(O)c3c1C(C4)C(C)(C)O3)C=CC(C)(C)O2 (centres undefined) [ARTONIN A] | – | 6.7 µg/mL (≈ 13.3 µM) | – | – | – | – | – | – | – | – | 6.1 µg/mL (≈ 12.1 µM)
4 | CC(C)=CCc1c(-c2cc(O)c(O)cc2O)oc2c3c(cc(O)c2c1=O)OC(C)(C)C=C3 [ARTONIN E] | < 1.25 µg/mL | 2.2 µg/mL (≈ 5.04 µM) | 6.9 µg/mL (≈ 15.8 µM) | 4.3 µg/mL (≈ 9.85 µM) | 3 µg/mL (≈ 6.87 µM) | 6.5 µg/mL (≈ 14.9 µM) | > 10 µg/mL | 9.7 µg/mL (≈ 22.2 µM) | 6.4 µg/mL (≈ 14.7 µM) | 3.3 µg/mL (≈ 7.56 µM) | 8.5 µg/mL (≈ 19.5 µM)
5 | CC1(C)C=Cc2c(cc(O)c3c(=O)c4c(oc23)-c2c(O)cc(O)c3c2C(C4)C(C)(C)O3)O1 (centres undefined) [CYCLOARTOBILOXANTHONE] | – | 7.7 µg/mL (≈ 17.7 µM) | – | – | – | – | – | – | – | – | 7.2 µg/mL (≈ 16.6 µM)
6 | COc1ccc2c(c1)OC(C=C(C)C)c1c-2oc2cc(O)c(/C=C/C(C)C)c(O)c2c1=O (centres undefined) [CYCLOARTOCARPIN A] | – | 6 µg/mL (≈ 13.8 µM) | – | – | – | – | – | – | – | – | 6.6 µg/mL (≈ 15.2 µM)
